Laboratory results: ChEMBL document CHEMBL4257484, “Membrane-active antimicrobial poly(amino-modified alkyl) β-cyclodextrins synthesized via click reactions” (Medchemcomm, 2018)
In brackets after ≈: the same amount, converted by molar mass.

What was measured:
[1] = tested on: Staphylococcus aureus; assay: Induction of membrane disruption in methicillin-sensitive Staphylococcus aureus FDA 209P assessed as increase in K+ efflux at 10 uM after 30 mins relative to control; format: functional
Method in brief: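 S. aureus suspension (2 × 10^9 cells per cm3, 100 mM choline chloride/50 mM Mops-Tris, pH 7.2) treated with CD at 37 °C for 30 min, then centrifuged. K+ released into the supernatant was read with a K+-selective electrode. Efflux is expressed relative to 10 µM melittin, which sets 100%.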

[2] = tested on: Staphylococcus aureus; assay: Antibacterial activity against Staphylococcus aureus FDA 209P assessed as decrease in cell viability after 30 mins by colony counting method; format: functional; details: 0.5 h
Method in brief: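 S. aureus washed twice and suspended at 2 × 10^9 cells per cm3 in 100 mM choline chloride/50 mM Mops-Tris, pH 7.2. Exposed to CD at 37 °C for 30 min. An aliquot was diluted in physiological saline, plated on polypeptone/yeast extract/NaCl agar and incubated overnight at 37 °C. Viability was taken from colony counts; LC50 is the concentration giving 50% viability.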

[3] = tested on: Staphylococcus aureus; assay: Induction of membrane disruption in methicillin-sensitive Staphylococcus aureus FDA 209P assessed as increase in K+ efflux after 30 mins; format: functional; details: 0.5 h, read-out: ED50 (the source's name)
Method in brief: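 S. aureus washed twice and suspended at 2 × 10^9 cells per cm3 in 100 mM choline chloride/50 mM Mops-Tris, pH 7.2, then exposed to compound at 37 °C for 30 min. Released K+ was measured in the centrifuged supernatant with a K+-selective electrode. Melittin (10 µM) defined 100% efflux, and ED50 is the concentration giving 50% efflux.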

[4] = tested on: Escherichia coli; assay: Antibacterial activity against drug-sensitive Escherichia coli K-12 W3110 after 20 hrs by liquid microdilution method; format: functional; details: K-12 substr. W3110, 20 h
Method in brief: (§1)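 Two-fold serial dilutions of compound in Mueller–Hinton broth, inoculated with 1 × 10^4 cells and cultured at 37 °C for 20 h in microtiter wells.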

[5] = Hemolytic activity in rabbit RBC at 1 uM after 20 mins relative to control; format: ADME, cell-based, Oryctolagus cuniculus, Erythrocyte; details: rabbit red blood cells (erythrocytes), read-out: Activity
Method in brief: (§2)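 Rabbit erythrocytes suspended in 150 mM NaCl/10 mM Hepes-NaOH, pH 7.4, at 0.5% hematocrit (final) and incubated with compound at 37 °C. The table footnote gives 20 min; the methods section gives 30 min. Hemolysis was read as absorbance at 540 nm, with 50 µM lysolecithin defining 100% hemolysis.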

[6] = Hemolytic activity in rabbit RBC at 2 uM after 20 mins relative to control; format: ADME, cell-based, Oryctolagus cuniculus, Erythrocyte; details: rabbit red blood cells (erythrocytes), read-out: Activity; method in brief: as §2
[7] = Lipophilicity, log P of the compound; format: physicochemical; details: octanol/water
[8] = tested on: Bacillus subtilis; assay: Antibacterial activity against drug-sensitive Bacillus subtilis 168 after 20 hrs by liquid microdilution method; format: functional; details: subsp. subtilis str. 168, 20 h; method in brief: as §1
[9] = tested on: Erythrocyte; assay: Hemolytic activity in rabbit RBC at 50 uM after 20 mins relative to control; format: ADME, cell-based, Oryctolagus cuniculus; details: erythrocyte, 20 min, 50 µM; method in brief: as §2
[10] = tested on: Enterococcus faecalis; assay: Antibacterial activity against vancomycin-resistant Enterococcus faecalis MS29016 after 18 to 20 hrs by agar dilution method; format: functional
Method in brief: (§3)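 Agar dilution per CLSI. Overnight broth cultures were diluted 100-fold, and one loopful (about 10^5 to 10^4 CFU) was spotted onto agar plates containing the CD. Growth was scored after 18–20 h at 37 °C. MIC values are in µM.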

[11] = Hemolytic activity in rabbit RBC at 5 uM after 20 mins relative to control; format: ADME, cell-based, Oryctolagus cuniculus, Erythrocyte; details: rabbit red blood cells (erythrocytes), read-out: Activity; method in brief: as §2
[12] = Hemolytic activity in rabbit RBC at 10 uM after 20 mins relative to control; format: ADME, cell-based, Oryctolagus cuniculus, Erythrocyte; details: rabbit red blood cells (erythrocytes), read-out: Activity; method in brief: as §2
[13] = tested on: Staphylococcus aureus; assay: Antibacterial activity against methicillin-resistant Staphylococcus aureus MS29202 after 18 to 20 hrs by agar dilution method; format: functional; method in brief: as §3
[14] = tested on: Enterococcus faecium; assay: Antibacterial activity against drug-resistant Enterococcus faecium MS29120 after 18 to 20 hrs by agar dilution method; format: functional; method in brief: as §3
[15] = tested on: Staphylococcus aureus; assay: Antibacterial activity against methicillin-sensitive Staphylococcus aureus FDA 209P after 20 hrs by liquid microdilution method; format: functional; method in brief: as §1
[16] = tested on: Pseudomonas aeruginosa; assay: Antibacterial activity against drug-sensitive Pseudomonas aeruginosa PAO1 after 20 hrs by liquid microdilution method; format: functional; details: PAO1, 20 h; method in brief: as §1
[17] = tested on: Salmonella typhimurium; assay: Antibacterial activity against drug-sensitive Salmonella typhimurium LT2 after 20 hrs by liquid microdilution method; format: functional, Salmonella enterica subsp. enterica serovar Typhimurium; details: Salmonella enterica, LT2, 20 h; method in brief: as §1
[18] = Hemolytic activity in rabbit RBC at 20 uM after 20 mins relative to control; format: ADME, cell-based, Oryctolagus cuniculus, Erythrocyte; details: rabbit red blood cells (erythrocytes), read-out: Activity; method in brief: as §2
[19] = tested on: Enterococcus faecalis; assay: Antibacterial activity against drug-resistant Enterococcus faecalis MS29030 after 18 to 20 hrs by agar dilution method; format: functional; method in brief: as §3
[20] = tested on: Streptococcus agalactiae; assay: Antibacterial activity against drug-resistant Streptococcus agalactiae B1 after 18 to 20 hrs by agar dilution method; format: functional; method in brief: as §3

SMILES | Activity [1] | LC50 [2] | EC50 [3] | MIC [4] | hemolysis at 20 min, 1 µM [5] | hemolysis at 20 min, 2 µM [6] | logP [7] | MIC [8] | Activity [9] | MIC [10] | hemolysis at 20 min, 5 µM [11] | hemolysis at 20 min, 10 µM [12] | MIC [13] | MIC [14] | MIC [15] | MIC [16] | MIC [17] | hemolysis at 20 min, 20 µM [18] | MIC [19] | MIC [20]
CC[C@H](C)[C@H](NC(=O)CN)C(=O)NCC(=O)N[C@@H](C)C(=O)N[C@H](C(=O)N[C@@H](CC(C)C)C(=O)N[C@@H](CCCCN)C(=O)N[C@H](C(=O)N[C@@H](CC(C)C)C(=O)N[C@H](C(=O)N[C@H](C(=O)NCC(=O)N[C@@H](CC(C)C)C(=O)N1CCC[C@H]1C(=O)N[C@@H](C)C(=O)N[C@@H](CC(C)C)C(=O)N[C@H](C(=O)N[C@@H](CO)C(=O)N[C@@H](Cc1c[nH]c2ccccc12)C(=O)N[C@H](C(=O)N[C@@H](CCCCN)C(=O)N[C@@H](CCCNC(=N)N)C(=O)N[C@@H](CCCCN)C(=O)N[C@@H](CCCNC(=N)N)C(=O)N[C@@H](CCC(N)=O)C(=O)N[C@@H](CCC(N)=O)C(N)=O)[C@@H](C)CC)[C@@H](C)CC)[C@@H](C)O)[C@@H](C)O)C(C)C)C(C)C [MELITTIN] | 100% | 0.2 to 0.5 µM | 0.2 to 0.5 µM |  |  |  |  |  |  |  |  |  |  |  |  |  |  |  |  | 
CCCCCCCNCc1cn(C[C@H]2O[C@@H]3O[C@H]4[C@H](O)[C@@H](O)[C@@H](O[C@H]5[C@H](O)[C@@H](O)[C@@H](O[C@H]6[C@H](O)[C@@H](O)[C@@H](O[C@H]7[C@H](O)[C@@H](O)[C@@H](O[C@H]8[C@H](O)[C@@H](O)[C@@H](O[C@H]9[C@H](O)[C@@H](O)[C@@H](O[C@H]2[C@H](O)[C@H]3O)O[C@@H]9Cn2cc(CNCCCCCCC)nn2)O[C@@H]8Cn2cc(CNCCCCCCC)nn2)O[C@@H]7Cn2cc(CNCCCCCCC)nn2)O[C@@H]6Cn2cc(CNCCCCCCC)nn2)O[C@@H]5Cn2cc(CNCCCCCCC)nn2)O[C@@H]4Cn2cc(CNCCCCCCC)nn2)nn1 |  | 15 µM | 30 µM | 20 µM (≈ 47.7 µg/mL) | 9% | 39% | 0.36 | 5 µM (≈ 11.9 µg/mL) | 137% | > 40 µM | 85% | 110% | > 40 µM | > 40 µM | 5 to 40 µM (≈ 11.9 to 95.3 µg/mL) | 40 µM (≈ 95.3 µg/mL) | 20 µM (≈ 47.7 µg/mL) | 116% | > 40 µM | > 40 µM
